{"source": "ChEMBL document CHEMBL4765233", "about": "“From Lead to Drug Candidate: Optimization of 3-(Phenylethynyl)-1H-pyrazolo[3,4-d]pyrimidin-4-amine Derivatives as Agents for the Treatment of Triple Negative Breast Cancer” (J Med Chem, 2016)", "key": {"NCI-H1437": {"tested_on": "NCI-H1437", "experiment": "Antiproliferative activity against human NCI-H1437 cells assessed as reduction in cell viability incubated for 72 hrs by MTT assay", "assay_type": "functional, cell-based", "conditions": "NCI-H1437, 72 h", "procedure,_shortened": "(§1)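 MTT viability assay. ATCC cell lines were grown in designated medium with 10% FBS at 37 °C, 5% CO2. Cells seeded at 1500−30000 per well and incubated 24 h, then exposed to compound (0−10 μg/mL) for 72 h. MTT added for 2−4 h. Formazan dissolved in DMSO (adherent) or acidified SDS overnight (suspension), absorbance read at 570 nm. Triplicates; IC50 calculated.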"}, "MDA-MB-231 [1]": {"tested_on": "MDA-MB-231", "experiment": "Inhibition of colony formation in human MDA-MB-231 cells at >0.1 uM treated for 12 days by crystal violet staining based visual analysis", "assay_type": "functional", "conditions": "dose microM >0.1; time 12 day", "procedure,_shortened": "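MDA-MB-231 cells seeded at 5000 per well in six-well plates and treated the next day, with drug-containing medium replaced every 4 days. After 12 days, colonies fixed with methanol and stained with crystal violet, then photographed.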"}, "[2]": {"experiment": "Cmax in Sprague-Dawley rat at 10 mg/kg, po administered via gavage by LC-MS analysis", "assay_type": "ADME, organism-based", "design": "route oral, dose 10 mg/kg", "conditions": "in vivo"}, "[3]": {"experiment": "AUC (0 to t) in Sprague-Dawley rat at 10 mg/kg, po administered via gavage by LC-MS analysis", "assay_type": "ADME, organism-based", "design": "dose 10 mg/kg", "conditions": "in vivo"}, "[4]": {"biological_target": "Fibroblast growth factor receptor 2 (Homo sapiens, UniProt P21802, N549H)", "sequence (P21802 22-821 N549H limits assumed)": "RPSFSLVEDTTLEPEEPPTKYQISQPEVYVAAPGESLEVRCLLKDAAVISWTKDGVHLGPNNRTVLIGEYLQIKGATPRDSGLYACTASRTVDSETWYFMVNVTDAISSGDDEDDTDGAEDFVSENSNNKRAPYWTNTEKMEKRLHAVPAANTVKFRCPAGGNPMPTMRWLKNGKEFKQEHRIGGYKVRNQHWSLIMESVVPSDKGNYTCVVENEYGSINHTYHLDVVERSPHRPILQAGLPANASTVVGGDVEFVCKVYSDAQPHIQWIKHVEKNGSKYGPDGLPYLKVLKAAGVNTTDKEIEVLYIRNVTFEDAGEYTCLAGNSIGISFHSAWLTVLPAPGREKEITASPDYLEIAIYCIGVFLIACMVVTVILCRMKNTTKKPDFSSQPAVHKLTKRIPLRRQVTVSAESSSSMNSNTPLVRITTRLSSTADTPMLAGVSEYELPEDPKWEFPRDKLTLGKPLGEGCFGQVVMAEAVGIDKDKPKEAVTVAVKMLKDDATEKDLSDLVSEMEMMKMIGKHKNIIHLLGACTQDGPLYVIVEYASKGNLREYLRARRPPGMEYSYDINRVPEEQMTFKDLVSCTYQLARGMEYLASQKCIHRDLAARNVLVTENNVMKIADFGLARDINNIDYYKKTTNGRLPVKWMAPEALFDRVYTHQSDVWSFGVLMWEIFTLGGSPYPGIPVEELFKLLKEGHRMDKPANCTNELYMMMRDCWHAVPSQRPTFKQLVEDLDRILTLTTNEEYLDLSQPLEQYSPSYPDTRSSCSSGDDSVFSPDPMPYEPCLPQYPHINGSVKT", "experiment": "Inhibition of human recombinant FGFR2 N549H mutant (456 to 770 residues) using GGEEEEYFELVKKKK as substrate incubated for 40 mins in presence of [gamma33P-ATP] by radiometric scintillation counting analysis"}, "Danio rerio": {"organism": "Danio rerio", "experiment": "Antiangiogenesis activity in EGFP-labelled zebrafish embryo assessed as reduction in formation of major cranial vessel at 1.25 to 5 uM incubated for overnight by fluorescence microscopic analysis", "assay_type": "functional, organism-based", "conditions": "dose 1.25-5 µM", "procedure,_shortened": "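Transgenic FLK:EGFP zebrafish kept at 28 °C, pH 7.2−7.4, 14 h light/10 h dark. Embryos at 30 hpf incubated overnight with compound at 1.25, 2.5 or 5 μM beside a blank control. Fish anaesthetized, then vessels imaged by fluorescence microscopy.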"}, "[5]": {"experiment": "Metabolic stability in human liver microsomes assessed as parent compound remaining at 1 uM measured after 60 mins in presence of NADPH by HPLC-MS/MS analysis", "assay_type": "ADME, Microsome", "conditions": "read-out: Stabilty", "procedure,_shortened": "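Compound at 1 μM incubated with 0.5 mg/mL liver microsomes and 1 mM NADPH. Samples taken at 0, 10, 15, 30, 45 and 60 min and quenched with acetonitrile. After centrifugation, supernatant analysed by HPLC-MS/MS, with percent parent remaining relative to the 0 min area.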"}, "[6]": {"biological_target": "Tyrosine-protein kinase receptor TYRO3 (Homo sapiens, UniProt Q06418)", "sequence (Q06418 whole entry)": "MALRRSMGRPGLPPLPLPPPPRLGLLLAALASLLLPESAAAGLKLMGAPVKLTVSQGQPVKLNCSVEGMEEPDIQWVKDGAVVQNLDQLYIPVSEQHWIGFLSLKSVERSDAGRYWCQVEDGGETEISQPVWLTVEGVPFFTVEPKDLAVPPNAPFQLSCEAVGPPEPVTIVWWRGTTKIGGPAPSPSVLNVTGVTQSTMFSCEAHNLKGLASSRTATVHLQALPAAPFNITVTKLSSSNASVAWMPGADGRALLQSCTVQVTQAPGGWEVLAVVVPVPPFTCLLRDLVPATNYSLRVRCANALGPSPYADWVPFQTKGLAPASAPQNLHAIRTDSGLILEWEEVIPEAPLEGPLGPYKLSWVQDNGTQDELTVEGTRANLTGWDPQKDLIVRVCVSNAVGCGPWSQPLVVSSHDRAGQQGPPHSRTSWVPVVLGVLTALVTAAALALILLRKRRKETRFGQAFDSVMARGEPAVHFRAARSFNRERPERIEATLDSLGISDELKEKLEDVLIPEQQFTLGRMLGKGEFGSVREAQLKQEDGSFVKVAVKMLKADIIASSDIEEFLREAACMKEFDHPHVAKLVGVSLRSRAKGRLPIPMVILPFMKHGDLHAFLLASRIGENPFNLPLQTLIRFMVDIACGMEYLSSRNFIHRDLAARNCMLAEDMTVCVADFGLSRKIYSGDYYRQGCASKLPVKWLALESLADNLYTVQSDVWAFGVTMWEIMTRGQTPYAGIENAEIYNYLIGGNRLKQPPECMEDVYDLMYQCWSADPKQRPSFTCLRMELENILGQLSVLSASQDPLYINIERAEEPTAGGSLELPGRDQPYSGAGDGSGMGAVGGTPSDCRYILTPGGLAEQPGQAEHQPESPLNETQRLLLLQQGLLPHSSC", "experiment": "Inhibition of human recombinant RSE (451 to end residues) using KVEKIGEGTYGVVYK as substrate incubated for 40 mins in presence of [gamma33P-ATP] by radiometric scintillation counting analysis", "procedure,_shortened": "(§2)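 Radiometric kinase assay run as an external profiling service, with ATP at the Km of each kinase. IC50 values are means of two independent experiments.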"}, "MDA-MB-231 [7]": {"tested_on": "MDA-MB-231", "experiment": "Induction of apoptosis in human MDA-MB-231 cells assessed as early apoptotic cells at 0.01 uM incubated for 24 hrs by annexin V-FITC and propidium iodide staining based flow cytometry analysis (reference value: 2 %)", "assay_type": "functional"}, "[8]": {"experiment": "Acute toxicity in female Sprague-Dawley rat assessed as increase of body weight at 200 mg/kg, po administered as single dose and monitored every 3 days", "assay_type": "organism-based", "conditions": "in vivo, 72 h", "procedure,_shortened": "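Sprague-Dawley rats (n = 3) received a single oral dose of 200 mg/kg in sterile water with 25% (v/v) PEG400 plus 5% DMSO. Behaviour and side effects were monitored daily, and average body weight was measured every 3 days.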"}, "MDA-MB-435": {"tested_on": "MDA-MB-435", "experiment": "Antiproliferative activity against human MDA-MB-435 cells assessed as reduction in cell viability incubated for 72 hrs by MTT assay", "assay_type": "functional, cell-based", "conditions": "MDA-MB-435, 72 h", "procedure,_shortened": "as §1"}, "Mus musculus": {"tested_on": "Mus musculus", "experiment": "Reduction in CD31 expression in tumor tissue of SCID mouse xenografted with human MDA-MB-231 cells at 40 mg/kg, po QD for 21 days by immunohistochemical analysis", "assay_type": "functional, organism-based", "conditions": "dose 40.0 mg/kg/day, time 21.0 day", "procedure,_shortened": "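SCID mice carried subcutaneous MDA-MB-231 xenografts (5 × 10^6 cells in 100 μL). Oral dosing in water with 25% PEG400 and 5% DMSO began at 150–200 mm3. Tumours were removed at the end of study, formalin-fixed and paraffin-embedded, then immunostained.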"}, "MDA-MB-231 [9]": {"tested_on": "MDA-MB-231", "experiment": "Induction of apoptosis in human MDA-MB-231 cells incubated for 24 hrs by annexin V-FITC and propidium iodide staining based flow cytometry analysis", "assay_type": "functional, cell-based", "conditions": "dose 0.01-0.1 µM", "procedure,_shortened": "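MDA-MB-231 cells (2 × 10^5) plated in six-well plates, treated with vehicle or compound at various concentrations for 24 h at 37 °C. Harvested, washed with ice-cold PBS, stained with Annexin V-FITC/PI and analysed by flow cytometry.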"}, "[10]": {"experiment": "Toxicity against SCID mouse xenografted with human MDA-MB-435 cells assessed as change in body weight at 10 to 40 mg/kg, po QD for 21 days and measured every 3 days", "assay_type": "organism-based", "conditions": "in vivo, 504 h, dose 10-40 mg/kg/day, time 21 day", "procedure,_shortened": "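Exponential-phase cells washed and injected subcutaneously (5 × 10^6 cells in 100 μL) into 5–6-week SCID mice. At 150–200 mm3, mice randomised to groups of 6. Oral dosing daily in water with 25% PEG400 and 5% DMSO; paclitaxel 10 mg/kg weekly by tail vein. Body weight measured every 3 days and side effects checked daily.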"}, "MDA-MB-231 [11]": {"tested_on": "MDA-MB-231", "experiment": "Antitumor activity against human MDA-MB-231 cells xenografted in SCID mouse assessed as tumor growth inhibition administered orally once daily for 21 days and measured every 3 days", "assay_type": "functional", "conditions": "dose 10-40 mg/kg/day, time 21.0 day", "procedure,_shortened": "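SCID mice (5−6 weeks) injected subcutaneously with 100 μL of cells at 5 × 10^7/mL. At 150−200 mm3 mice randomized, 6 per group. Oral compounds given in water with 25% PEG400 plus 5% DMSO; paclitaxel given 10 mg/kg/week iv. Tumor volume a×b²/2 and body weight measured every 3 days. Inhibition rate (c−d)/c×100% against vehicle control.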"}, "MDA-MB-231 [12]": {"tested_on": "MDA-MB-231", "experiment": "Increase in cleaved caspase-3 level in human MDA-MB-231 cells incubated for 20 hrs by Western blot analysis", "assay_type": "functional, cell-based", "conditions": "dose 0.01-0.3 µM", "procedure,_shortened": "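MDA-MB-231 cells given a concentration series for 20 h at 37 °C. Cells lysed in RIPA with protease cocktail, cleared at 12000 rpm, 4 °C. Protein quantified by Bradford, equal amounts run on SDS-PAGE, transferred to PVDF and immunoblotted.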"}, "[13]": {"biological_target": "Ribosomal protein S6 kinase alpha-1 (Homo sapiens, UniProt Q15418)", "sequence (Q15418 whole entry)": "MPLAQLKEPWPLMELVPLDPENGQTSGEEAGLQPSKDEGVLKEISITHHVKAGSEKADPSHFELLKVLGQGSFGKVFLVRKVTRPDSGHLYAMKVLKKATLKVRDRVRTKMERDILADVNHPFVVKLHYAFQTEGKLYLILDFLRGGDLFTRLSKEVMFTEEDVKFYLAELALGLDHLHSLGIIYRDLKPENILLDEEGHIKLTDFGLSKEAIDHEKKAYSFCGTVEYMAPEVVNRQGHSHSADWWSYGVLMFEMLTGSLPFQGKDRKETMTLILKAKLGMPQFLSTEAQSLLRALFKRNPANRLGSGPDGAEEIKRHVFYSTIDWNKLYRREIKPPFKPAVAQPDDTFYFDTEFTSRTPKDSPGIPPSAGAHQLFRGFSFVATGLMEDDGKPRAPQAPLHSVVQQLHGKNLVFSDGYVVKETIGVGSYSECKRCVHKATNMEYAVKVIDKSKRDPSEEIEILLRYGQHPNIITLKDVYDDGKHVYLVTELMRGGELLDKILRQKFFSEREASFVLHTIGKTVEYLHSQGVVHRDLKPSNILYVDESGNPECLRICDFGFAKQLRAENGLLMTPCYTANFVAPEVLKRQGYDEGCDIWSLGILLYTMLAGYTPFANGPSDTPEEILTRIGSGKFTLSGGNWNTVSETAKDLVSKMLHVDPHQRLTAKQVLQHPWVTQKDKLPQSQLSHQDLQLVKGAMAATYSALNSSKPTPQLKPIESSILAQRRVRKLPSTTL", "experiment": "Inhibition of human full length recombinant RSK1 using KKKNRTLSVA as substrate incubated for 40 mins in presence of [gamma33P-ATP] by radiometric scintillation counting analysis", "procedure,_shortened": "as §2"}, "[14]": {"experiment": "Inhibition of human recombinant EPHB2 A848S/K918E mutant (560 to end residues) using poly(Glu,Tyr)4:1 as substrate incubated for 40 mins in presence of [gamma33P-ATP] by radiometric scintillation counting analysis", "procedure,_shortened": "as §2"}}, "note": "Calls of active or inactive are those of the source. The calls are words filed in the database; no cut-off is given here."}
{"smiles": "Cc1ccc(NC(=O)c2ccc(C)c(C(F)(F)F)c2)cc1C#Cc1nn([C@H]2CC[C@H](O)CC2)c2ncnc(N)c12", "values": [{"measurement": "IC50", "setting": "NCI-H1437", "value": 2340, "unit": "nM"}, {"measurement": "inhibition (INH)", "setting": "MDA-MB-231 [1]", "value": 100, "unit": "%"}, {"measurement": "Cmax", "setting": "[2]", "value": 143, "unit": "ng/mL"}, {"measurement": "AUC(0-t)", "setting": "[3]", "value": 2860, "unit": "ng·h/mL"}, {"measurement": "IC50", "setting": "[4]", "value": 40, "unit": "nM"}, {"measurement": "Activity", "setting": "Danio rerio", "value": "inactive"}, {"measurement": "remaining at 1 h, 1 µM", "setting": "[5]", "value": "> 90", "unit": "%"}, {"measurement": "IC50", "setting": "[6]", "value": 351, "unit": "nM"}, {"measurement": "Activity", "setting": "MDA-MB-231 [7]", "value": 5.05, "unit": "%"}, {"measurement": "Activity", "setting": "[8]", "value": "Non-Toxic"}, {"measurement": "IC50", "setting": "MDA-MB-435", "value": 8, "unit": "nM"}, {"measurement": "inhibition", "setting": "Mus musculus", "value": "Active"}, {"measurement": "Activity", "setting": "MDA-MB-231 [9]", "value": "Dose-dependent effect"}, {"measurement": "Activity", "setting": "[10]", "value": "Non-Toxic"}, {"measurement": "Activity", "setting": "MDA-MB-231 [11]", "value": "Dose-dependent effect"}, {"measurement": "Activity", "setting": "MDA-MB-231 [12]", "value": "Dose-dependent effect"}, {"measurement": "IC50", "setting": "[13]", "value": 559, "unit": "nM"}, {"measurement": "IC50", "setting": "[14]", "value": 33, "unit": "nM"}]}
